Screening results deposited in PubChem by several laboratories.
RGS4 pot – potentiators or activators of RGS4. B-score at 10 µM. hit rate 0.92% among 310,000. HEK293 M3R/inducible RGS4, carbachol calcium flux Fluo4; stronger effect = lower value;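 active = B-score of the integrated calcium signal more than 4 SD below the library mean, with starting fluorescence not abnormally high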;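 note: negative B-score means reduced calcium response which marks RGS4 activation or potentiation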
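Detection: kinetic calcium fluorescence imaging with Fluo4-AM dye, 2 µM / Material: HEK293 cells with stable M3R and inducible RGS4 / Schedule: recording 10 s baseline at 1 Hz, 100 s post-agonist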
RGS4 inh – inhibitors of human RGS4; HEK293 M3R/RGS4 inducible, Fluo-4 calcium flux; stronger effect = higher value; triggered by carbachol at its EC20; P49798; B-score at 10 µM; hit rate 0.45% among 310,000; AID 463165;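 active = B-score, a plate-corrected calcium signal, over three deviations above library mean, with baseline fluorescence within five deviations of library mean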;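 note: RGS4 expression induced by doxycycline in cells with stable M3 receptor; B-score is computed from the integrated fluorescence ratio over baseline after carbachol; higher B-score means a larger calcium signal and so more RGS4 inhibition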
Target sequence (P49798 whole entry, looked up): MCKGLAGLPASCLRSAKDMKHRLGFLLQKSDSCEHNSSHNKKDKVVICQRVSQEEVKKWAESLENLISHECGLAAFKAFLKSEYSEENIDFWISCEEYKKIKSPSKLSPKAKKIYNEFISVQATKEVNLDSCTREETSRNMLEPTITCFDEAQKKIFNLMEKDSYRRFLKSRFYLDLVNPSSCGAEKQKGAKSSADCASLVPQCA
MrgX1 PAM – human MrgX1 positive allosteric modulation, primary screen; Q96LB2; B-score at 10 µM; hit rate 0.63% among 310,000; MrgX1-HEK293, Fluo-4 calcium flux, FDSS; stronger effect = higher value;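 active = plate-corrected calcium response at least 3 library SD above typical, normal starting fluorescence, not activating the receptor alone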;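 note: compound read alongside a low EC10 to EC30 dose of BAM8-22 agonist; peak minus trough fluorescence over baseline measured at the second addition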
MrgX1 antag – antagonists of human MrgX1 receptor; MRGX1-HEK293 calcium flux, Fluo-4, BAM8-22 antagonism; stronger effect = lower value; hit rate 1.3% among 310,000; Q96LB2; B-score at 10 µM;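 active = calcium-response B-score plate-corrected more than 3 library SD below zero, starting fluorescence within 5 deviations, no agonist response on first addition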;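 note: peak minus trough fluorescence over baseline after final BAM8-22 challenge near maximal dose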
Cl transport mod – KCC2 (human) Cl- transport modulation; AID 1456; Q9H2X9; hit rate 2.2% among 190,000; B-score of Tl+ flux slope (higher = more flux/activation; lower = inhibition) at 10 µM; KCC2 cells, thallium flux FluoZin-2 fluorescence;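 active = thallium flux slope and its plate-corrected score both differing from the plate sample mean at a set confidence after two filtering rounds, in either direction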;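 note: slope of fluorescence scaled to starting intensity during 10 to 20 s after thallium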
MrgX1 ag – activates human MrgX1 receptor signaling. Q96LB2. MrgX1-HEK293 cells, Fluo-4 calcium fluorescence, agonist mode; stronger effect = higher value. B-score at 10 µM. hit rate 0.44% among 310,000;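 active = calcium response B-score plate-corrected fluorescence ratio at least 3 library SD, with starting fluorescence B-score inside 5 SD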
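times = overnight plating, then 30 min 37 °C plus 30 min room-temperature dye loading | assay system = stable human MrgX1 HEK293 cell line | input = fifteen thousand cells per well | signal = kinetic calcium dye fluorescence, Fluo-4 NW | dosing = compound delivered in addition one of three | read-out = B-scored fluorescence response ratio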
Starred values were filed as active, the others as inactive; i = inactive; / = no result given. The list is not random: actives were taken first. Their share in the collection is about 4.7%.

SMILES	RGS4 pot	RGS4 inh	MrgX1 PAM	MrgX1 antag	Cl transport mod	MrgX1 ag
CCC(=O)OC1(C)C(=O)C=C2C=C(CCCCNC(=O)OC(C)(C)C)OC=C2C1=O (centres undefined)	i	i	i	i	/	i
O=C(Nc1cccc(Cl)c1)Nc1ccc2nccnc2c1	i	i	i	-4.73*	/	i
CCCCn1nc(C(=O)Oc2ccc3c(C)cc(=O)oc3c2)c2ccccc2c1=O	i	i	i	-6.6*	0.897	i
CCCCOc1ccc(C(=O)NCC(=O)NC(C)CCc2ccccc2)cc1 (centres undefined)	i	i	i	i	/	i
COc1ccc(/C=C2/SC(=O)N(NS(=O)(=O)c3ccccc3)C2=S)cc1OC	i	i	i	i	/	27.3*
COc1ccc(-c2csc(NC(=O)c3ccc(OCC(=O)N4CCOCC4)c(OC)c3)n2)cc1OC	-8.79*	i	i	i	-1.4	i
CSc1ccc(CN2CCN(CC=C(C)C)C(CCO)C2)cc1 (centres undefined)	i	i	i	i	0.14	i
O=c1c(-c2ccc(O)cc2)coc2cc(O)ccc12	i	i	i	-7.84*	/	i
COC1=C(Nc2ccc(OC)cc2)C(=O)c2ccccc2C1=O	i	i	7.79*	i	-0.859	i
Cc1ccc(-c2noc(CN(C)C(=O)c3ccc(Br)o3)n2)cc1	i	i	i	i	/	i
CCOc1ccc(NC(=O)CSc2nnc(NC(=O)C3CC3)s2)cc1	i	i	i	i	/	i
O=C(O)c1c2c(nc3ccccc13)/C(=C/c1cccc([N+](=O)[O-])c1)CCC2	i	i	18*	i	/	i
O=C(Cn1c(CO)nc2ccccc21)NC1CCCCCC1	i	i	i	-10.2*	0.424	i
O=C(COC(=O)c1ccc2[nH]c3c(c2c1)CCCC3)Nc1ccccc1Cl	i	i	i	i	-0.355	i
Cc1cn([C@H]2C[C@H](N=[N+]=[N-])[C@@H](CO)O2)c(=O)[nH]c1=O	i	i	i	i	-0.82	i
CCC(CC)=N/N=C/c1c(O)n(CC)c2cc(C3=NNC(=O)CC3)ccc12	i	i	i	i	-0.00643	i
COCCn1c(SCC(=O)NC2CCCC2)nnc1-c1ccco1	i	i	i	i	/	i
C=CC[n+]1c(-c2ccc(OC)c(OC)c2)csc1NNC(=O)Nc1ccccc1	i	i	i	-4.57*	-1.7	i
CCc1cc(=O)[nH]c(SCC(=O)N2CCC(Cc3ccccc3)CC2)n1	i	i	i	i	/	i
O=C(NC1CC1)C1CC(=O)N(c2cccc(Cl)c2)C1 (centres undefined)	i	i	i	i	/	i
CC(=O)Oc1c(Cl)cc(Cl)cc1/C=C/c1ccc2ccccc2n1	i	i	i	-8.32*	0.203	i
CC1CCN(CC(=O)Nc2ccccc2Sc2ccccc2)CC1	-7.37*	i	i	i	-0.123	i
COc1cc(OC)c(NC(=S)Nc2cc(Cl)cc(Cl)c2)cc1Cl	i	i	i	-4.7*	1.49	i
COC(=O)C1=NN(C(=O)c2ccc(C)cc2)C(O)(c2ccc(Cl)cc2)C1 (centres undefined)	i	i	i	i	/	66.6*
Cc1cccc2cc(C#N)c(SCC(=O)NNC(=O)Cc3ccccc3)nc12	i	i	i	i	0.517	i
Cc1nn(C)cc1C1Nc2ccccc2C(=O)N1O (centres undefined)	i	i	i	i	-0.093	i
COc1ccc(Cl)cc1NS(=O)(=O)c1cccc(C(=O)NCCCN2CCCC2=O)c1	i	i	i	i	/	i
